Assay results from paper PMC3356046 (Frontiers in Oncology, 2011).

Experiments:
[1] = ref Wang et al., 2006b, Mi et al., 2008; cited from earlier work
[2] = test system: BP3 human lymphoma cell line; assay: Apoptosis, Annexin V-FITC and propidium iodide assay, BP3; assay type: cell-based
Outline: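 BP3 diffuse large B-cell lymphoma cells were grown in RPMI 1640 with 10% FBS and penicillin/streptomycin, then exposed to varying concentrations of test compound for 1 day. They were stained with FITC-Annexin V and propidium iodide and analysed by flow cytometry. Annexin V-negative/PI-negative cells were scored viable. Mean of two independent experiments ± SE.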

Structure (SMILES) | oral MTD [1] [mg/kg] | cytotoxic activity against BP3 cell lines [2]
Cc1cc2c(C(C)C)c(O)c(O)c(C=O)c2c(O)c1-c1c(C)cc2c(C(C)C)c(O)c(O)c(C=O)c2c1O [(−) Gossypol] | ~50 | 
CN(C)CC[C@H](CSc1ccccc1)Nc1ccc(S(=O)(=O)NC(=O)c2ccc(N3CCN(Cc4ccccc4-c4ccc(Cl)cc4)CC3)cc2)cc1[N+](=O)[O-] [ABT-737] |  | no cytotoxic activity
